Bioassay records deposited in PubChem BioAssay by several laboratories.
Rows were chosen to be rich in hits. Some 2.2% of all compounds tested hit in one or more screens of this group.
GalR3 antagonist – blocks the human galanin receptor 3; O60755; HEK293 GalR3-CNG cAMP membrane potential fluorescence; galR3 body fused to GalR1 C-terminus; inhibition, % at 3 µM; actives 0.44% (n = 360,000);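 active = inhibition above the screen-wide average plus 3 SD, cut at about 13% in these data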;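 note: forskolin and galanin both at EC90 stimulate the cells; cAMP rise reported by CNG channel membrane potential dye signal; 0% = forskolin plus galanin with DMSO and 100% = forskolin alone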
Target sequence (O60755 1-299 limits assumed): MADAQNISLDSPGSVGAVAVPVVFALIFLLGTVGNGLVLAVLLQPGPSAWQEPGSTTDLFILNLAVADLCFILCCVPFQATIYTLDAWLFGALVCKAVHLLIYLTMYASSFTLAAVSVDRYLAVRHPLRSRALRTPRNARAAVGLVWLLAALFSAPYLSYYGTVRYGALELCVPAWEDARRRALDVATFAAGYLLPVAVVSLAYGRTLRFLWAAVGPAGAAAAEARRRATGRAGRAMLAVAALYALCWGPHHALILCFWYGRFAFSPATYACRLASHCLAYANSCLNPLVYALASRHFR
GAA850 FXN act – increases GAA850 frataxin promoter reporter activity; HEK293 lucGAA850 FXN promoter luciferase reporter, 24 h; percent of 10 µM SAHA response; activation, % at 6 µM; actives 0.56% (n = 360,000);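 active = activation above the average of all compounds screened plus 3 SD, cutoff fixed separately per campaign, cut at about 7.5% in these data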;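 note: 0% = DMSO wells and 100% = 10 µM SAHA wells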
Env fusion inh – inhibitors of HIV Env-mediated cell fusion. inhibition, % at 12.3 µM. actives 1.1% (n = 360,000). AID 651610. HeLa-JRFL Env/CEM21 cell fusion, luciferase;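 active = mean replicate inhibition score of at least 50 and every replicate individually at or above 50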;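 note: 0% = plate neutral controls and 100% = maraviroc near 300 nM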
V-ATPase pH – alters yeast V-ATPase proton transport | response, % at 10 µM | S. cerevisiae, pHLuorin cytosolic pH fluorescence | actives 0.37% (n = 350,000) | AID 504577; in the data active = response mostly above about 7.3%, no sharp cut-off; inactive = mostly below about 5.4%; note: actives read high
NR2E3 ag-1 – activates human NR2E3 receptor; AID 602229; CHO-S Gal4-NCOR/VP16-NR2E3 two-hybrid, luciferase; inhibition of corepressor binding, % at 3.98 µM; Q9Y5X4; actives 0.35% (n = 360,000);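 active = inhibition above the mean of all tested compounds plus 3 SD, cut at about 70% in these data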;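 note: 0% = DMSO with NR2E3 transfected cells and 100% = cells lacking NR2E3 construct; higher means lower luciferase signal from less NR2E3 corepressor binding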
NR2E3 ag-2 – agonists of human nuclear receptor NR2E3 | Q9Y5X4 | GST-NR2E3/biotin-RetCOR TR-FRET, 1536-well | inhibition of corepressor binding, % at 4.78 µM | actives 0.12% (n = 320,000) | AID 2300;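 active = percent inhibition above the cutoff of mean plus 3 SD of all tested compounds, set per screening campaign, cut at about 20% in these data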;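 note: 0% = DMSO wells and 100% = biotin wells as full block of FRET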
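System: GST-tagged NR2E3 plus biotinylated RetCOR corepressor; Buffer or medium: pH 7.5 Tris-based buffer; Probe or stimulus: RetCOR corepressor, biotinylated, 7 nM; Doses: compound at 4.8 µM, single dose; Schedule: 5 h incubation at 4 °C; Technique: time-resolved FRET; Evaluation: percent inhibition of TR-FRET ratio; Replication: one well per compound, singlicate testing.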
* = called active by the depositor; . = no result shown; [ ] = remark or other dose.

SMILES	GalR3 antagonist	GAA850 FXN act	Env fusion inh	V-ATPase pH	NR2E3 ag-1	NR2E3 ag-2
Cc1ccc(S(=O)(=O)Nc2ccc3c(c2)C(=O)N([C@H](C)CO)C[C@@H](C)[C@H](CN(C)Cc2ccc(C(F)(F)F)cc2)OCCCC[C@@H](C)O3)cc1	.	.	65.1*[16.7 µM]	.	.	.
CN(c1cccc(NC(=O)CSc2ccc(Cl)cc2)c1)S(C)(=O)=O	-2.8	-1.5	61.1*	0.5	13.7	5.0
O=C1C(Cl)=C(N2CCCCCC2)C(=O)N1c1ccccc1	-8.9	2.0	104.9*	-0.2	-18.5	-0.6
CCn1c(-c2ccc(C)cc2)nn(CC(=O)NCCc2ccccc2)c1=S	1.1	0.0	76.5*	1.4	19.4	-1.8
COc1ccccc1CNC(=O)c1oc2ccc(S(=O)(=O)N3CCOCC3)cc2c1C	-10.4	2.7	-8.0	-1.9	18.9	4.5
C[C@H]1CN([C@@H](C)CO)C(=O)c2cccc(NC(=O)Nc3ccccc3)c2O[C@@H]1CN(C)Cc1ccc(Cl)c(Cl)c1	.	.	62.1*[16.7 µM]	.	.	.
CCCC1C(=O)Nc2ccccc2N1C(=O)c1ccc(C(C)(C)C)cc1 (stereo not drawn)	-10.5	5.0	62.2*	-5.8	-14.6	1.9
COc1ccccc1S(=O)(=O)N[C@@H]1CC[C@H](CCn2cc(C3CC3)nn2)O[C@H]1CO	.	.	2.7[16.7 µM]	.	.	.
C[C@H]1CCCCO[C@@H](CN(C)C(=O)Nc2ccc(C(F)(F)F)cc2)[C@@H](C)CN([C@@H](C)CO)C(=O)c2cc(NS(=O)(=O)c3ccc(F)cc3)ccc2O1	.	.	61.3*[16.7 µM]	.	.	.
C[C@@H]1CN([C@@H](C)CO)C(=O)c2cccc(NC(=O)Nc3ccc(F)cc3)c2O[C@H]1CN(C)S(C)(=O)=O	.	.	-5.6[16.7 µM]	.	.	.
COc1ccccc1Nc1c2ccccc2nc2ccccc12	-13.3	5.4	56.6*	-3.3	-18.1	-7.2
CC1=C(C(=O)OCCOc2ccccc2)C(c2coc3ccccc3c2=O)C2=C(CCCC2=O)N1 (stereo not drawn)	1.5	0.7	56.8*	2.5	-0.1	4.2
CCOc1ccc(CCNC(=O)c2cc3sccc3n2CC)cc1OCC	-2.5	-1.6	64.8*	-5.6	1.7	-0.1
O=C(NCc1ccco1)c1cc(-c2ccc(F)cc2)on1	-3.9	6.9	-204.1	-1.8	-92.7	2.7
N#Cc1cccnc1N1CCN(C(=O)c2cccc3c2C(=O)c2ccc(-c4ccc(Cl)c(C(F)(F)F)c4)cc2S3(=O)=O)CC1	.	0.5	.	-5.4	-1.4	.
O=C(Nc1ccc(F)c(F)c1)NC1CCCCC1	-2.1	1.4	4.5	-2.6	-59.7	0.6
Cc1cc(N2CCCC2=O)cc(C)c1S(=O)(=O)NCCOc1ccc(C(C)(C)C)cc1	-11.1	-0.8	84.8*	-5.7	95.0*	3.0
CCCCN(C(=O)NC(=O)Nc1nc2ccc(OC)cc2s1)S(C)(=O)=O	0.8	9.5*	.	-1.1	-59.4	0.0
O=C(C[C@@H]1C=C[C@H](NC(=O)c2cccnc2)[C@H](CO)O1)NCc1ccc(Cl)c(Cl)c1	.	.	-9.7[16.7 µM]	.	.	.
CC(=O)Nc1ccc(NC(=O)C(C)OC(=O)c2cccc(S(=O)(=O)N3CCCCCC3)c2)cc1 (stereo not drawn)	-5.8	1.4	-8.9	15.3*	19.9	0.7
NC(=O)c1ccc(NCCc2cccs2)cc1	-7.8	.	-0.4	.	-43.8	.
O=C(/C=C/c1ccccc1)Nc1cccc(C(=O)O)c1	0.3	3.4	78.2*	0.9	-166.7	0.2
CCCCCCCCN1C(=O)[C@H](CC(=O)NCCCCc2ccccc2)C[C@@]2(C(=O)OCC)CCCC=C12	-0.8	.	68.6*	.	21.9	.
C[C@H](CO)N1C[C@H](C)[C@@H](CN(C)C(=O)Nc2cccc3ccccc23)OCCCC[C@H](C)Oc2ccc(NC(=O)Nc3ccc4c(c3)OCO4)cc2C1=O	.	.	-23.0[16.7 µM]	.	.	.
C[C@H](CO)N1C[C@H](C)[C@@H](CN(C)Cc2ccc3c(c2)OCO3)Oc2ccc(NC(=O)CCN3CCOCC3)cc2C1=O	.	.	-16.9[16.7 µM]	.	.	.
SMILES	GalR3 antagonist	GAA850 FXN act	Env fusion inh	V-ATPase pH	NR2E3 ag-1	NR2E3 ag-2
C[C@H]1CCCCO[C@@H](CN(C)Cc2ccc(C(F)(F)F)cc2)[C@@H](C)CN([C@@H](C)CO)C(=O)c2cc(N(C)C)ccc2O1	.	.	40.7[16.7 µM]	.	.	.
COc1cc(/C=N/NC(=O)CN2CCOCC2)ccc1OCc1ccccc1	2.8	1.9	6.5	-3.6	-46.0	2.2
CCOc1cc(/C=N/Nc2cccc(C(=O)O)c2)ccc1OC(=O)c1ccccc1	-4.2	2.9	64.8*	0.6	-219.4	.
CC1(C)Cc2c(sc3nc(SCC(=O)NCc4ccco4)n(-c4ccccc4)c(=O)c23)CS1	0.0	2.5	.	0.3	-1.1	1.1
Cn1c(NCc2c(O)ccc3ccccc23)nc2ccccc21	-2.3	-3.9	71.0*	-4.9	1.4	0.3
CN1C(=O)c2cc(NC(=O)c3cscn3)ccc2OC[C@@H]2O[C@@H](CC(=O)NCC3CC3)CC[C@@H]21	.	.	2.0[16.7 µM]	.	.	.
C[C@H]1CCCCO[C@H](CN(C)C(=O)CCC(F)(F)F)[C@@H](C)CN([C@@H](C)CO)C(=O)c2cc(NC(=O)CCC(F)(F)F)ccc2O1	.	.	11.6[16.7 µM]	.	.	.
CC(=C/c1ccccc1)/C=N/n1c(-c2ccncc2)n[nH]c1=S	-2.9	-6.3	64.3*	2.1	-61.0	4.8
COc1ccccc1/C=C1\SC(=S)N(CCC(=O)Nc2cccc(O)c2)C1=O	-9.6	1.0	69.7*	0.2	-7.3	-0.9
CCCCNC(=O)NC1(C(F)(F)F)Oc2ccccc2O1	1.2	1.7	.	0.5	13.9	0.1
Cc1oc(-c2cc3c(cc2Cl)OCO3)nc1CN1CCCC(C(=O)N2CCOCC2)C1 (stereo not drawn)	-1.1	-1.2	6.6	15.7*	27.8	5.0
